Assay results collected from several papers.
Protocols differ between the studies behind these lines.
CYP2D6: Cytochrome P450 2D6 (CYP2D6, Homo sapiens, UniProt P10635)

Nc1nc(N)c2nc(C(=O)NCc3ccccc3)cnc2n1
inhibition (CYP2D6; enzyme activity, inhibitor, luciferase; 10 µM): 105%

Cc1nc(-c2cnc(NC(C)C)n(C)c2=O)ccc1Oc1ccnc(-c2cnn(C)c2)c1
AUC(0-t) (male beagle dog, plasma; oral, 3 mg/kg): 7030 ng·h/mL

COCCc1ccc(OCC(O)CNC(C)C)cc1 (stereo not drawn)
Cmax (CYP2D6; human, plasma; oral, 100 mg, single dose, healthy volunteers): 123 ng/mL

CC[C@@H]1CN(C(=O)NCC(F)(F)F)C[C@@H]1c1cnc2cnc3[nH]ccc3n12
AUC(0-t) (beagle dog, plasma; oral, 1 mg/kg, single dose): 558 ng·h/mL

Cc1ccc(C(CS(=O)(=O)c2ccccc2)=NN=C2N=C(c3ccc(Br)cc3)CS2)cc1
viability (WM 266-4; cell growth or viability, MTT; 1.6 µg, 48 h): 55.1%

C#C[C@]1(CO)O[C@@H](n2cnc3c(N)nc(F)nc32)C[C@@H]1O
CC50 (Ca-Ski; cell growth or viability, MTT; 24 h): > 50 µg/mL

CC(C)(C)c1nc(-c2cccc(NS(=O)(=O)c3c(F)cccc3F)c2F)c(-c2ccnc(N)n2)s1
viability (WM 266-4; cell growth or viability, MTT; 1.6 µg, 48 h): 64.6%

COc1cc2c3c(n(CCCN4CCOCC4)c(=O)c2cc1OC)-c1cc2c(cc1C3=O)OCO2
half-life (female beagle dog, plasma; intravenous, 10 mg/m², infusion): 8 h

C[C@@H]1CCC[C@H](n2cnc(-c3cc(Cl)ccc3-n3cc(Cl)nn3)cc2=O)c2cc(ccn2)-c2c(cnn2C(F)F)NC1=O
Vd (male rabbit, plasma; intravenous, 0.8 mg/kg): 1.4 L/kg

COC(=O)C1CCN(C(=O)c2cccc(NCc3cnc4nc(N)nc(N)c4n3)c2)CC1
inhibition (CYP2D6; enzyme activity, inhibitor, luciferase; 10 µM): -11.1%

Cc1ccc(C(CS(=O)(=O)c2ccccc2)=NNc2nc(-c3ccc(OCCCCOc4ccc(-c5csc(NN=C(CS(=O)(=O)c6ccccc6)c6ccc(C)cc6)n5)cc4)cc3)cs2)cc1
viability (WM 266-4; cell growth or viability, MTT; 1.6 µg, 48 h): 64.3%

CCn1c(=O)c(-c2cc(NC(=O)Nc3ccccc3)c(F)cc2Br)cc2cnc(NC)cc21
AUC(0-inf) (beagle dog, plasma; oral, 5 mg/kg, single dose): 4030 ng·h/mL
